Experimental data of several laboratories.
MAL12: Alpha-glucosidase MAL12 (MAL12, Saccharomyces cerevisiae S288c, UniProt P53341)
FABP1: Fatty acid-binding protein, liver (FABP1, Homo sapiens, UniProt P07148)
SQLE: Squalene monooxygenase (SQLE, Homo sapiens, UniProt Q14534)

| SMILES | target | effect on | action | technique | pH | notes | IC50 |
| --- | --- | --- | --- | --- | --- | --- | --- |
| COc1ccc(-c2nn(-c3ccccc3)cc2C2C(C(C)=O)=C(C)n3c(=O)c4ccccc4c(=O)n32)cc1 (stereo not drawn) | MAL12 | enzyme activity | inhibitor | absorbance | – | – | 13.7 µM |
| Cc1cc(/C=C2\Oc3cc(OCC4CC4)ccc3C2=O)cc(C)c1OC(C)(C)C(=O)O | FABP1 | cell-free assay | inhibitor | fluorescence | pH 7.4 | – | 3.6 µM |
| CN1CCC(CNc2ccc3ncc(-c4cccc(OC(F)(F)F)c4)n3n2)CC1 | Alpha-1A adrenergic receptor (ADRA1A, Homo sapiens, UniProt P35348) | calcium signal | antagonist | – | – | – | 4.81 µM |
| COc1ccc2c(c1)O/C(=C\c1cc(C)c(OC(C)(C)C(=O)O)c(C)c1)C2=O | FABP1 | cell-free assay | inhibitor | fluorescence | pH 7.4 | – | 9 µM |
| CC(=O)c1ccc2c(c1)N(CCCN1CCC(CCO)CC1)c1ccccc1S2 | SQLE | enzyme activity | inhibitor | absorbance | pH 7.4 | with preincubation | 1.44 µM |
| C[C@H]1CN(C(=O)Nc2ccc(C(F)(F)F)cc2)CCN1c1ccnc(Nc2ccc(O)cc2)n1 | MAL12 | enzyme activity | inhibitor | absorbance | pH 6.9 | – | 3.71 µM |
| O=C1C[C@@H](c2ccc(O)cc2)Oc2cc(O)cc(O)c21 | SQLE | enzyme activity | inhibitor | radiometric | – | – | 6.52 µM |
| COc1ccc(NC(=O)N2CCN(c3ccnc(Nc4ccc(Cl)cc4)n3)[C@@H](C)C2)cc1 | MAL12 | enzyme activity | inhibitor | absorbance | pH 6.9 | – | 7.43 µM |
| OCCN1CCN(CCCN2c3ccccc3Sc3ccc(C(F)(F)F)cc32)CC1 | SQLE | enzyme activity | inhibitor | absorbance | pH 7.4 | with preincubation | 12.3 µM |
| C[C@H]1CN(C(=O)CC#N)[C@]12CCN(c1ncnc3[nH]ccc13)C2 | Solute carrier family 22 member 6 (SLC22A6, Homo sapiens, UniProt Q4U2R8) | transporter uptake | inhibitor | – | – | – | 1.59 µM |
| CC(C)=CCC/C(C)=C/CC/C(C)=C/CC/C=C(\C)CC/C=C(\C)CCCNC1CC1 | SQLE | enzyme activity | inhibitor | radiometric | – | – | 2.68 µM |
| CCCOc1ccc2c(c1)O/C(=C\c1cc(C)c(OC(C)(C)C(=O)O)c(C)c1)C2=O | FABP1 | cell-free assay | inhibitor | fluorescence | pH 7.4 | – | 4.8 µM |
| C[C@H]1CN(C(=O)Nc2ccc(C(F)(F)F)cc2)CCN1c1ccnc(Nc2ccc(Cl)cc2Cl)n1 | MAL12 | enzyme activity | inhibitor | absorbance | pH 6.9 | – | 12 µM |
| O=C1COc2ccc(NS(=O)(=O)c3cccc(Cl)c3)cc2CN1C1CCCc2ccccc21 (stereo not drawn) | Replicase polyprotein 1ab, papain-like protease (rep, Severe acute respiratory syndrome coronavirus 2, UniProt P0DTD1) | enzyme activity | inhibitor | fluorescence | – | – | 6 µM |
| COc1ccc(Cl)cc1C(=O)NCCc1ccc(S(=O)(=O)NC(=O)NC2CCCCC2)cc1 | Solute carrier family 22 member 6 (SLC22A6, Homo sapiens, UniProt Q4U2R8, F442A) | transporter uptake | inhibitor | fluorescence | – | – | 17.7 µM |
| CNC(=O)[C@H](Cc1c[nH]c2ccccc12)NC(=O)[C@@H](CC(=O)NO)CC(C)C | Disintegrin and metalloproteinase domain-containing protein 10 (ADAM10, Homo sapiens, UniProt O14672) | enzyme activity | inhibitor | – | – | – | 0.776 µM |
| CCCCOc1ccc2c(c1)O/C(=C\c1cc(C)c(OC(C)(C)C(=O)O)c(C)c1)C2=O | FABP1 | cell-free assay | inhibitor | fluorescence | pH 7.4 | – | 5.3 µM |
| C[C@H]1CN(C(=O)Nc2ccc(C(F)(F)F)cc2)CCN1c1ccnc(Nc2cccc(Cl)c2)n1 | MAL12 | enzyme activity | inhibitor | absorbance | pH 6.9 | – | 3.45 µM |
| CCCOc1ccc2c(c1)O/C(=C\c1ccc(OC(C)C(=O)O)cc1)C2=O (stereo not drawn) | FABP1 | cell-free assay | inhibitor | fluorescence | pH 7.4 | – | 10.4 µM |
| COc1cc(-c2oc3cc(O)cc(O)c3c(=O)c2O)ccc1O | SQLE | enzyme activity | inhibitor | radiometric | – | – | 11.5 µM |
| Cc1cc2c(cc1C)N[C@H](c1ccccc1)[C@@H](O)C(=O)N2 | Cyclin-dependent kinase 5 (CDK5, Homo sapiens, UniProt Q00535) | enzyme activity | inhibitor | ELISA | – | – | 0.663 µM |
| C[C@@H]1CN(C(=O)Nc2ccc(Cl)c(Cl)c2)CCN1c1ccnc(Nc2ccc(Cl)cc2)n1 | MAL12 | enzyme activity | inhibitor | absorbance | pH 6.9 | – | 4.53 µM |
| CC(=O)C1=C(C)n2c(=O)c3ccccc3c(=O)n2C1c1cn(-c2ccccc2)nc1-c1ccc(Br)cc1 (stereo not drawn) | MAL12 | enzyme activity | inhibitor | absorbance | – | – | 18.6 µM |
| Cc1ccc(NC(=O)N2CCN(c3ccnc(Nc4ccc(Cl)cc4)n3)[C@@H](C)C2)cc1 | MAL12 | enzyme activity | inhibitor | absorbance | pH 6.9 | – | 2.42 µM |
| Nc1ccn(C[C@@H](CO)OCP(=O)(O)O)c(=O)n1 | Solute carrier family 22 member 6 (SLC22A6, Homo sapiens, UniProt Q4U2R8, F438Y) | transporter uptake | inhibitor | fluorescence | – | – | 1400 µM |
| O=c1cc(-c2ccc(O)cc2)oc2cc(O[C@@H]3O[C@H](CO)[C@@H](O)[C@H](O)[C@H]3O)cc(O)c12 | SQLE | enzyme activity | inhibitor | radiometric | – | – | 1.74 µM |
| C[C@H]1CN(C(=O)Nc2ccc(C(F)(F)F)cc2)CCN1c1ccnc(Nc2cccc(O)c2)n1 | MAL12 | enzyme activity | inhibitor | absorbance | pH 6.9 | – | 2.05 µM |
| CCN(CC)C(C)CN1c2ccccc2Sc2ccccc21 (stereo not drawn) | SQLE | enzyme activity | inhibitor | absorbance | pH 7.4 | with preincubation | 1.69 µM |
| CCCOc1ccc2c(c1)O/C(=C\c1ccc(OC(C)(C)C(=O)O)cc1)C2=O | FABP1 | cell-free assay | inhibitor | fluorescence | pH 7.4 | – | 9.4 µM |
| NS(=O)(=O)c1ccc(-n2nc(C(=O)NN=Cc3ccccc3O)cc2-c2ccccc2)cc1 | Focal adhesion kinase 1 (PTK2, Homo sapiens, UniProt Q05397) | enzyme activity | inhibitor | ELISA | – | – | 15.9 µM |
